Shown is part of a subset that was picked to be rich in hits.
INS promoter act – TRM-6 insulin promoter activation. activation, % at 2 µM. AID 1296. 0.81% of 130,000 active. TRM-6 cells, insulin promoter eGFP reporter, imaging; plate-scaled: unstimulated 0, stimulated control 100;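 active = activation at 2 µM above a set limit, confirmed on inspection of the cell images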;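 also: share of cells whose green reporter signal exceeds an intensity cutoff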
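Test system: human fetal islet-derived TRM-6 cells with tamoxifen-inducible insulin promoter–eGFP reporter. Compound dosing: 2 µM final, single concentration. Incubation: tamoxifen pre-incubation 15 h overnight, then compound exposure 48 h at 37 °C. Signal: fixed-cell fluorescence microscopy, eGFP plus Hoechst.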
Active calls of the source: *; + = active, no number; [ ] = remark or other dose.

SMILES | INS promoter act
COC(=O)c1cn(C(=O)c2ccc(Br)o2)c2ccccc12 | 0.0
CCOC(=O)C1=C(CSc2nc(-c3ccccc3)ccc2C#N)OC(N)=C(C#N)C1c1ccc(OC)cc1 (configuration not stated) | 83.7*
CC(C)CNC(=O)CSc1nc2nn(-c3ccccc3)c(=O)c-2c2n1CCCCC2 | 466.7*
CC1(C)CC(=O)c2cc(C(=O)N3CCCCC3)c(=O)n(-c3ccc(Cl)cc3)c2C1 | 163.6*
Clc1ccc(OCc2nnc(SCc3nc4ccccc4[nH]3)n2Cc2ccco2)cc1 | 128.6*
CSc1ccc(CNc2ccc(C)c(C)c2)cc1 | 0.0
Cn1ccnc1Sc1ccc(/C=N/NC(=O)c2ccccc2O)cc1[N+](=O)[O-] | 6.7
CCOc1ccccc1OCCCNCc1ccco1 | 0.0
COC(=O)c1ccc(NC(=O)COc2ccc(S(=O)(=O)NC(C)(C)C)cc2)cc1 | 442.9*
Cc1cccc(OCCOc2ccc(/C=N/NC(=O)Cc3nnc(N)s3)cc2)c1 | 9.1
COc1cccc(-c2noc(-c3ccc(Br)o3)n2)c1 | -6.7
CCC(C)NS(=O)(=O)c1ccc(OCC(=O)NCc2ccc3c(c2)OCO3)cc1 (configuration not stated) | 0.0
CC(C)=CC(=O)OCC(=O)NC1CCCc2ccccc21 (configuration not stated) | -5.3
COc1cccc(OC)c1C(=O)NNC(=O)c1cccc(COc2ccc3c(c2)CCC3)c1 | -4.4
CCOCCc1nnc(NC(=O)Cc2ccccc2)s1 | 0.0
Cc1c(C(=O)c2ccc([N+](=O)[O-])cc2)c(=O)n(C)c(=O)n1C | 0.0
O=C(Nc1ccc(S(=O)(=O)N2CCCCC2)cc1)c1ccncc1 | 8.3
O=C(Nc1ccccc1C(=O)NCc1cccnc1)c1ccc(Cl)cc1Cl | 0.0
Cc1ccc(S(=O)(=O)Nc2c(C)n(C)n(-c3ccccc3)c2=O)cc1C(=O)NCc1ccccn1 | 142.9*
O=C(/C=N/O)NCc1ccncc1 | -5.3
CC(=O)Nc1sc(/C(C#N)=C/c2ccc(Cl)c(Cl)c2)nc1-c1ccc(C)cc1 | 222.6*
CC1CN(C(=O)C2(C)CC2(Cl)Cl)CC(C)O1 (configuration not stated) | 8.3
Cc1ccc(C2C3CSCC=C3C(C#N)=C(N)C2(C#N)C#N)cc1 (configuration not stated) | -3.8
COc1cc([N+](=O)[O-])cc2sc(NC(=O)c3c(F)cccc3F)nc12 | 5.9
CCCCNC(=O)c1ccc(CNc2c(N3CCC(C(=O)OCC)CC3)c(=O)c2=O)cc1 | -4.7
SMILES | INS promoter act
COc1ccccc1Nc1nnc(C)c(=O)[nH]1 | -6.7
CC[n+]1c(/C=C/N(C)c2ccccc2)oc2ccc(F)cc21 | 5.7
CC1(c2ccc([N+](=O)[O-])c(CS(=O)(=O)c3ccccc3)c2)OCCO1 | 627.3*
Cc1cc(C(F)(F)F)nc(SCC(=O)Nc2ccccc2)n1 | 375.7
CN(C)CCCN(C(=O)c1ccco1)c1nc2ccc(Cl)cc2s1 | 0.0
CCn1c(SCc2nc3ccccc3[nH]2)nnc1-c1cccs1 | -5.9
CC(=O)c1ccc(NC(=O)C2C3C=CC(C3=C(c3ccccc3)c3ccccc3)C2C(=O)O)cc1 (configuration not stated) | 0.0
COc1ccc(CNS(=O)(=O)c2cc(OCC(N)=O)c(C)cc2Cl)cc1 | -7.0
CCOC(=O)Cn1nc(C)c(NC(=O)c2ccc([N+](=O)[O-])c(C)c2)c1C | -6.7
COc1ccccc1N1CCN(S(=O)(=O)c2ccc3c4c(cccc24)C(=O)N3C)CC1 | 6.7
CC[n+]1c(/C=C(\C)Nc2ccccc2)sc2ccccc21 | 8.1
CCN(Cc1nc2ccccc2c(=O)[nH]1)Cc1cc(=O)oc2cc(OC)ccc12 | -9.1
Cc1ccsc1/C=N/NC(=O)CNC(=O)c1cccc([N+](=O)[O-])c1C | 8.3
CCOC(=O)c1c(NC(=O)CSc2nnc(C)s2)sc2c1CCC(CC)C2 (configuration not stated) | 3.2
CCn1c(CN2CCN(c3cccc(C)c3C)CC2)n[nH]c1=S | 0.0
Cc1cc(C)c(S(=O)(=O)Nc2ccc[nH]c2=O)c(C)c1 | 0.0
COc1cccc2c1C(=O)c1c(O)c3c(c(O)c1C2=O)C[C@@](O)(C(C)=O)C[C@@H]3O[C@H]1C[C@H](N)[C@H](O)[C@H](C)O1 | 354.5*
O=[N+]([O-])c1cc(C(F)(F)F)ccc1N1CCN(S(=O)(=O)c2ccc3ccccc3c2)CC1 | -6.5
Cc1ccc(/C([O-])=C(/C(=S)NCc2ccccc2)[n+]2cccc(CO)c2)cc1[N+](=O)[O-] | +
Cc1c(NC(=O)c2ccccc2)c(=O)n(-c2ccccc2)n1C | -57.1
COc1ccc2c(c1)c(=O)c(C(=O)c1ccccc1)cn2Cc1ccc(C)cc1 | -7.3
CC(=O)N(C)C(c1ccc(N(C)C)cc1)c1nnnn1-c1c(C)cccc1C (configuration not stated) | -9.1
COC(=O)c1ccccc1NC(=O)c1ccc(COc2ccccc2)o1 | 584.6*
Cc1[nH]c2ccccc2c1SCC(=O)N1CCCCCC1 | 104.9
Cc1cccc(NC(=O)NCCc2c[nH]c3ccccc23)c1 | 2.6
SMILES | INS promoter act
C=CCOc1c(CNc2cccc(C(=O)O)c2)cccc1OCC | 3.3
O=C(NCc1ccccn1)c1ccc(Cl)cc1Cl | 272.2
Cc1nc(N(C)Cc2ccccc2)c2nnn(Cc3ccccc3)c2n1 | 0.0
CC[n+]1c(/C=C/Nc2ccccc2)oc2ccccc21 | 137.5*
C=CCn1c(CCNC(=O)c2cccs2)nnc1SCC(=O)Nc1cccc(Cl)c1C | 3.6
O=C(Cn1c(-c2cscn2)nc2ccccc21)Nc1ccccc1F | 0.0
CC(C)(C)c1ccc(/C=N/NC(=S)NC2CCCCC2)cc1 | 421.4*
CCCCn1c(=O)n(CC(=O)Nc2ccc(OC)c(Cl)c2)c(=O)c2c1nc(CO)n2CCC | 5.4
Cc1ccc(-c2nc(CN3CCCCC3)cc(CN3CCCCC3)c2O)cc1 | 7.1
COc1cc(/C=N/NC(=O)c2ccncc2)ccc1OC(=O)c1ccc([N+](=O)[O-])cc1 | -100.0
O=S(=O)(NC1CCCCC1)c1ccc(Br)cc1 | 0.0
CCC(=O)Nc1nc2nc(C)cc(=O)n2[nH]1 | -4.2
Cc1onc(C(=O)NC(C)c2ccccc2)c1[N+](=O)[O-] (configuration not stated) | -5.9
COc1nnc(-c2ccc(N3CCCCC3)c(N)c2)c2ccccc12 | -2.8
Cc1cc(=O)oc2cc(OCC(=O)N3CCN(C(=O)c4ccco4)CC3)ccc12 | 9.1
COc1ccccc1NC(=O)C/C(C)=N/NC(=O)COc1c(Br)cc(Br)cc1OC | 5.9
CC(=O)NC(CCS(C)(=O)=O)C(=O)Nc1ccc(C)c(F)c1 (configuration not stated) | -9.1
O=c1ccc(-c2ccc([N+](=O)[O-])cc2)nn1-c1ccccc1 | -5.9
O=C1/C(=C\c2ccco2)SC(=S)N1Cc1ccccc1 | 150.0*
CNc1c([N+](=O)[O-])cnn1-c1cccc(Cl)n1 | -2.9
